Measurements reported in ChEMBL document CHEMBL3232752, “Synthesis, cytotoxicity and molecular modelling studies of new phenylcinnamide derivatives as potent inhibitors of cholinesterases” (Eur J Med Chem, 2014).

What was measured:
[1] = target: Acetylcholinesterase (Electrophorus electricus, UniProt O42275); experiment: (§1) Inhibition of electric eel acetylcholinesterase using acetylthiocholine iodide as substrate preincubated for 10 mins before substrate addition after 15 mins by Ellman's method
[2] = target: Cholinesterase (Homo sapiens, UniProt P06276); experiment: Inhibition of human BChE using butyrylthiocholine iodide as substrate preincubated for 10 mins before substrate addition after 15 mins by Ellman's method; parameters: concentration or dose not given beside the values
[3] = target: Acetylcholinesterase (Electrophorus electricus) (UniProt O42275); experiment: as §1; parameters: concentration or dose not given beside the values
[4] = system: NCI-H157; experiment: Antiproliferative activity against human NCI-H157 cells at 1 uM after 48 hrs by SRB assay; assay type: functional
Procedure, shortened: (§2)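 H157 lung carcinoma cells were seeded at 10⁴ cells per well in 96-well plates and grown 24 h at 37 °C in 5% CO₂ to a monolayer. Compounds were added at […]. Cells were fixed, stained with 0.4% w/v sulforhodamine B in 1% acetic acid for 30 min at room temperature, rinsed in acetic acid, and the dye dissolved in 10 mM Tris base for 10 min.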

[5] = system: NCI-H157; experiment: Antiproliferative activity against human NCI-H157 cells at 100 uM after 48 hrs by SRB assay; assay type: functional; procedure, shortened: as §2

Sequence of Cholinesterase (P06276 whole entry): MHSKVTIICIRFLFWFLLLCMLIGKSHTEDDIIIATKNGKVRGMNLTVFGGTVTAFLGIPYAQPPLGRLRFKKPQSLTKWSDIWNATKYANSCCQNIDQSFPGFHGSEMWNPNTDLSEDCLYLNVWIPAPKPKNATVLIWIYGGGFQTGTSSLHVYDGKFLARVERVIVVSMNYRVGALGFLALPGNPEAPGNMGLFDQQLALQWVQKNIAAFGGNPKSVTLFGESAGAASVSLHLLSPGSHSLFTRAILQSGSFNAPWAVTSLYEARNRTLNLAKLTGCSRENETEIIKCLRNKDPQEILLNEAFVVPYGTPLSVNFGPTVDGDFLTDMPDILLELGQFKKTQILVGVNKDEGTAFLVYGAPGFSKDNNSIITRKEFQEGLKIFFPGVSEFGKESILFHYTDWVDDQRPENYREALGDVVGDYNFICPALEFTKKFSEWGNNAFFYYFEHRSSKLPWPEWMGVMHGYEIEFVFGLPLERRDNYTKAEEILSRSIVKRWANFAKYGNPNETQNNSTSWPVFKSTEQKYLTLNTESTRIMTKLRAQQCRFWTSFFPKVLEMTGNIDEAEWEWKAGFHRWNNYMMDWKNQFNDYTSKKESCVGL
Sequence of Acetylcholinesterase (Electrophorus electricus) (O42275 24-633 limits assumed): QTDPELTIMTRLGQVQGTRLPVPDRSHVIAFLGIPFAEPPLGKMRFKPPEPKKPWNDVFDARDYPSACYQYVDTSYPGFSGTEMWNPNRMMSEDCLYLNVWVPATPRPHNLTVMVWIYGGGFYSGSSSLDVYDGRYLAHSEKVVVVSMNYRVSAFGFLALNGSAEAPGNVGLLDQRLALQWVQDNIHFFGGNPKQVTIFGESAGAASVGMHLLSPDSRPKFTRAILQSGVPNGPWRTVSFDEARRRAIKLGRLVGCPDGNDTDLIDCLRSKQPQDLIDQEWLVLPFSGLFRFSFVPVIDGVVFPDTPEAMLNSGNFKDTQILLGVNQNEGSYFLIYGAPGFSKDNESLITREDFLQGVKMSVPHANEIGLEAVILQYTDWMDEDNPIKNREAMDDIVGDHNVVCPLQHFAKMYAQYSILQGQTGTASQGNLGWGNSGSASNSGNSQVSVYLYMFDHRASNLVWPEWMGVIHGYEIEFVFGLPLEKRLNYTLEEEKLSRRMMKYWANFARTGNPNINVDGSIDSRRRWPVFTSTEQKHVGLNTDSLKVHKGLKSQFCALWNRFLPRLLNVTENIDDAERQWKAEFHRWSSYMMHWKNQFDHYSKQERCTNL
Sequence of Acetylcholinesterase (O42275 whole entry): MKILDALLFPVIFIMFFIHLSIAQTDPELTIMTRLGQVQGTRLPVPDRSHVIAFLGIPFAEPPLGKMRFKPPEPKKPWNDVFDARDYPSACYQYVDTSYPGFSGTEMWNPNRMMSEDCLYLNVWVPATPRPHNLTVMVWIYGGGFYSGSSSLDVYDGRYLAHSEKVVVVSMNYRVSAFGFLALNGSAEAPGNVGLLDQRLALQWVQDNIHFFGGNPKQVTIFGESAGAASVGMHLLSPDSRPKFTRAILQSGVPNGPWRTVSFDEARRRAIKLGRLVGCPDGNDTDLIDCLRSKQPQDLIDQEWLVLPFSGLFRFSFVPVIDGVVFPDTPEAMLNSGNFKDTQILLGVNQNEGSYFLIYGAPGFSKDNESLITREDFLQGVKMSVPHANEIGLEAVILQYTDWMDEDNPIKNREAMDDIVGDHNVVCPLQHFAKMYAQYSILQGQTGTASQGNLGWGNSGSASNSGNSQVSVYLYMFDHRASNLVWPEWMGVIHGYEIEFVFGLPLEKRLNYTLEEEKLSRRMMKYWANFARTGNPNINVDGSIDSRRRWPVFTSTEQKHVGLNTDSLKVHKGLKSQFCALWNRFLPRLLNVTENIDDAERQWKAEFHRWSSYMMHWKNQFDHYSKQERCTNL

Structure (SMILES): COc1cc(NC(=O)/C=C/c2ccc(OCc3ccccc3)cc2)cc(OC)c1OC
- IC50 [1]: 3.72 µM
- inhibition [2]: 33.5%

Structure (SMILES): C=CCOc1ccccc1/C=C/C(=O)Nc1cc(OC)c(OC)c(OC)c1
- IC50 [1]: 1.41 µM
- inhibition [2]: 24.8%

Structure (SMILES): CN(C)C(=O)Oc1cccc([N+](C)(C)C)c1 [NEOSTIGMINE]
- IC50 [1]: 22 µM
- IC50 [2]: 49.1 µM

Structure (SMILES): COc1cc(NC(=O)/C=C/c2ccc(OCc3ccccc3)cc2O)cc(OC)c1OC
- IC50 [1]: 1.59 µM
- inhibition [2]: 27.2%

Structure (SMILES): COc1cc(NC(=O)/C=C/c2ccc(OC(C)=O)cc2)cc(OC)c1OC
- inhibition [3]: 36.5%
- inhibition [2]: 37.4%

Structure (SMILES): COc1cc(NC(=O)/C=C/c2c(O)cccc2[N+](=O)[O-])cc(OC)c1OC
- IC50 [1]: 12.8 µM
- inhibition [2]: 35.4%

Structure (SMILES): COc1cc(NC(=O)/C=C/c2cccc(OCc3ccccc3)c2)cc(OC)c1OC
- IC50 [1]: 6.52 µM
- IC50 [2]: 3.93 µM

Structure (SMILES): COc1cc(NC(=O)/C=C/c2cc(O)ccc2O)cc(OC)c1OC
- inhibition [3]: 30.3%
- inhibition [2]: 36.2%
- Activity [4]: 60%

Structure (SMILES): COc1cc(NC(=O)/C=C/c2cccc(O)c2O)cc(OC)c1OC
- inhibition [3]: 31.2%
- inhibition [2]: 41.2%

Structure (SMILES): C=CCOc1ccc(/C=C/C(=O)Nc2cc(OC)c(OC)c(OC)c2)cc1
- inhibition [3]: 33.6%
- inhibition [2]: 32.6%

Structure (SMILES): COc1cc(NC(=O)/C=C/c2ccc(O)cc2O)cc(OC)c1OC
- inhibition [3]: 36.6%
- inhibition [2]: 18.2%

Structure (SMILES): CC[C@]1(O)C[C@H]2CN(CCc3c([nH]c4ccccc34)[C@@](C(=O)OC)(c3cc4c(cc3OC)N(C=O)[C@H]3[C@@](O)(C(=O)OC)[C@H](OC(C)=O)[C@]5(CC)C=CCN6CC[C@]43[C@@H]65)C2)C1 [VINCRISTINE]
- Activity [5]: 46%

Structure (SMILES): COc1cc(NC(=O)/C=C/c2ccc(O)c(O)c2)cc(OC)c1OC
- inhibition [3]: 36.4%
- inhibition [2]: 34.6%

Structure (SMILES): COc1cc(NC(=O)/C=C/c2cccc(OC(C)=O)c2)cc(OC)c1OC
- inhibition [3]: 29.2%
- IC50 [2]: 1.25 µM

Structure (SMILES): COc1cc(NC(=O)/C=C/c2ccccc2OCc2ccccc2)cc(OC)c1OC
- IC50 [1]: 0.29 µM
- inhibition [2]: 32.1%

Structure (SMILES): COc1ccc(/C=C/C(=O)Nc2cc(OC)c(OC)c(OC)c2)cc1O
- IC50 [1]: 4.22 µM
- IC50 [2]: 7.65 µM

Structure (SMILES): COc1cccc(/C=C/C(=O)Nc2cc(OC)c(OC)c(OC)c2)c1O
- IC50 [1]: 6.22 µM
- IC50 [2]: 5.19 µM

Structure (SMILES): COc1cc(NC(=O)/C=C/c2c(F)cccc2Cl)cc(OC)c1OC
- inhibition [3]: 34.1%
- IC50 [2]: 1.32 µM
- Activity [4]: 66%

Structure (SMILES): COc1ccc(/C=C/C(=O)Nc2cc(OC)c(OC)c(OC)c2)cc1OCc1ccccc1
- IC50 [1]: 6.02 µM
- inhibition [2]: 31.1%
- Activity [4]: 61%

Structure (SMILES): COc1cc(/C=C/C(=O)Nc2cc(OC)c(OC)c(OC)c2)ccc1OCc1ccccc1
- IC50 [1]: 12.6 µM
- inhibition [2]: 32.8%

Structure (SMILES): COc1cc(/C=C/C(=O)Nc2cc(OC)c(OC)c(OC)c2)ccc1OC(C)=O
- IC50 [1]: 4.98 µM
- inhibition [2]: 31.1%

Structure (SMILES): COc1cccc(/C=C/C(=O)Nc2cc(OC)c(OC)c(OC)c2)c1
- IC50 [1]: 12.9 µM
- inhibition [2]: 41.8%

Structure (SMILES): COc1cc(NC(=O)/C=C/c2ccc(Cl)cc2)cc(OC)c1OC
- IC50 [1]: 31.2 µM
- inhibition [2]: 25.7%

Structure (SMILES): COc1cc(NC(=O)/C=C/c2ccc(NOC(C)=O)cc2)cc(OC)c1OC
- IC50 [1]: 12.5 µM
- IC50 [2]: 3.85 µM

Structure (SMILES): COc1ccc(/C=C/C(=O)Nc2cc(OC)c(OC)c(OC)c2)cc1[N+](=O)[O-]
- IC50 [1]: 6.69 µM
- inhibition [2]: 28.1%
- Activity [4]: 66%

Structure (SMILES): COc1cc(NC(=O)/C=C/c2c(Cl)cccc2[N+](=O)[O-])cc(OC)c1OC
- inhibition [3]: 34.2%

Structure (SMILES): COc1cc(NC(=O)/C=C/c2cccc([N+](=O)[O-])c2)cc(OC)c1OC
- IC50 [1]: 3.24 µM
- inhibition [2]: 26.2%
